Assay results as given in ChEMBL document CHEMBL1132419 (J Med Chem, 1999).

Columns and labels:
Plasmodium falciparum = experiment: Antimalarial activity against chloroquine-sensitive Plasmodium falciparum NF54; type: functional, organism-based
Mus musculus [1] = experiment: In vivo antimalarial activity against Plasmodium berghei N on oral administration.; type: functional
How it was run: (§1)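 Mice, 5 per dose group, given 1, 3, 10 or 30 mg/kg once daily for 4 days by the route stated; ED values derived from the four-dose series.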

Mus musculus [2] = experiment: In vivo antimalarial activity against Plasmodium berghei N on subcutaneous administration.; type: functional; conditions: sc; how it was run: as §1
Plasmodium berghei = experiment: Antimalarial activity against Plasmodium berghei N; conditions: Mus musculus

Row | SMILES | IC50 (Plasmodium falciparum) [nM] | ED90 (Mus musculus [2]) [mg/kg] | other results
1 | COc1ccc2cc([C@@H]3O[C@@H]4OC5(C)CC[C@H]6[C@H](C)CC[C@@H]([C@H]3C)[C@@]46OO5)c(OC)cc2c1 (single isomer, unassigned) | 9 |  | 
2 | C[C@H]1[C@H](c2cccn2Cc2ccccc2)O[C@@H]2OC3(C)CC[C@H]4[C@H](C)CC[C@@H]1[C@@]24OO3 (single isomer, unassigned) | 16 |  | 
3 | C[C@H]1[C@H](c2ccco2)O[C@@H]2OC3(C)CC[C@H]4[C@H](C)CC[C@@H]1[C@@]24OO3 (single isomer, unassigned) | 1.4 | 2 | ED90 (Mus musculus [1]): 24 mg/kg
4 | COc1cc(OC)c([C@@H]2O[C@@H]3OC4(C)CC[C@H]5[C@H](C)CC[C@@H]([C@H]2C)[C@@]35OO4)c(OC)c1 (single isomer, unassigned) | 7.8 |  | 
5 | CCO[C@H]1O[C@@H]2O[C@@]3(C)CC[C@H]4[C@H](C)CC[C@@H]([C@H]1C)[C@@]24OO3 [ARTEMOTIL] |  | 0.5 | ED50 (Plasmodium berghei): 0.3 mg/kg; ED50 (Mus musculus [2]): 0.3 mg/kg
6 | C[C@H]1[C@H](c2cccn2Cc2ccco2)O[C@@H]2OC3(C)CC[C@H]4[C@H](C)CC[C@@H]1[C@@]24OO3 (single isomer, unassigned) | 9.4 |  | 
7 | CCc1ccc([C@@H]2O[C@@H]3OC4(C)CC[C@H]5[C@H](C)CC[C@@H]([C@H]2C)[C@@]35OO4)o1 (single isomer, unassigned) | 8.6 |  | 
8 | C[C@H]1[C@H](c2ccc(C(C)(C)C)o2)O[C@@H]2OC3(C)CC[C@H]4[C@H](C)CC[C@@H]1[C@@]24OO3 (single isomer, unassigned) | 10 |  | 
9 | C[C@H]1[C@H](c2cn(C)c3ccccc23)O[C@@H]2OC3(C)CC[C@H]4[C@H](C)CC[C@@H]1[C@@]24OO3 (single isomer, unassigned) | 4 |  | 
10 | CCN(CC)CCCC(C)Nc1ccnc2cc(Cl)ccc12 (stereo unspecified) [CHLOROQUINE] |  | 3.1 | 
11 | COc1ccc([C@@H]2O[C@@H]3OC4(C)CC[C@H]5[C@H](C)CC[C@@H]([C@H]2C)[C@@]35OO4)c(OC)c1 (single isomer, unassigned) | 4.2 |  | 
12 | C=CCOc1ccc([C@@H]2O[C@@H]3OC4(C)CC[C@H]5[C@H](C)CC[C@@H]([C@H]2C)[C@@]35OO4)c(OCC=C)c1 (single isomer, unassigned) | 6.6 |  | 
13 | CCOC(=O)Cn1cccc1[C@@H]1O[C@@H]2OC3(C)CC[C@H]4[C@H](C)CC[C@@H]([C@H]1C)[C@@]24OO3 (single isomer, unassigned) | 9.1 |  | 
14 | C[C@@H]1CC[C@H]2[C@@H](C)C(=O)O[C@@H]3O[C@@]4(C)CC[C@@H]1[C@]32OO4 [ARTEMISININ] |  | 8.5 | ED50 (Mus musculus [2]): 3 mg/kg
15 | C[C@H]1[C@H](c2cccn2C)O[C@@H]2OC3(C)CC[C@H]4[C@H](C)CC[C@@H]1[C@@]24OO3 (single isomer, unassigned) | 4.6 | 1.2 | ED90 (Mus musculus [1]): 8.5 mg/kg; ED50 (Mus musculus [2]): 0.7 mg/kg
16 | Cc1ccc([C@@H]2O[C@@H]3OC4(C)CC[C@H]5[C@H](C)CC[C@@H]([C@H]2C)[C@@]35OO4)o1 (single isomer, unassigned) | 5.2 | 2 | ED50 (Mus musculus [1]): 15.5 mg/kg; ED90 (Mus musculus [1]): 43 mg/kg; ED50 (Mus musculus [2]): 0.9 mg/kg
17 | CSc1ccc(C#[C][Al]([CH3])[CH2][C@@H]2O[C@@H]3O[C@]4(C)CC[C@H]5[C@H](C)CC[C@@H]([C@H]2C)[C@@]35OO4)cc1 | 8.4 |  | 
18 | C[C@H]1[C@H](c2cccs2)O[C@@H]2OC3(C)CC[C@H]4[C@H](C)CC[C@@H]1[C@@]24OO3 (single isomer, unassigned) | 5.1 |  | 
19 | C[C@H]1[C@H]([CH2][Al]([CH3])[C]#Cc2ccc(F)cc2)O[C@@H]2O[C@]3(C)CC[C@H]4[C@H](C)CC[C@@H]1[C@@]24OO3 | 8.3 |  | 
